Laboratory results taken from ChEMBL document CHEMBL1151850, “Triterpenoid saponins from Dianthus versicolor” (J Nat Prod, 2009).

Experiments:
HepG2 = experiment: Cytotoxicity against human HepG2 cells after 24 hrs by MTT assay; format: functional, cell-based; settings: HepG2, 24 h
How it was run: (§1)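 Grown in DMEM with 10% fetal calf serum, 2 mM L-glutamine and penicillin/streptomycin at 37 °C, 5% CO2. 10^4 cells/well adhered 24 h before serial dilutions were added (DMSO stock diluted in medium, final DMSO <1%), in parallel triplicate wells. After 24 h exposure, MTT added for 4 h. Formazan dissolved in DMSO; viability read as absorbance at 570 nm.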

HFL1 = experiment: Cytotoxicity against human HFL1 cells after 24 hrs by MTT assay; format: cell-based; settings: HFL1, 24 h; how it was run: as §1
[1] = Cytotoxicity against human EVC304 cells after 24 hrs by MTT assay; format: cell-based; settings: EVC304, 24 h
How it was run: (§2)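 Cells kept at 37 °C, 5% CO2 in RPMI-1640 with 10% fetal calf serum, subcultured twice weekly. Plated at 10^4 cells/well and allowed to adhere 24 h. Serial dilutions added from DMSO stock diluted in RPMI-1640, final DMSO below 1%, triplicate wells. After 24 h, MTT added for 4 h. Formazan dissolved in DMSO, absorbance read at 570 nm.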

[2] = Cytotoxicity against human BGC803 cells after 24 hrs by MTT assay; format: functional, cell-based; settings: BGC803, 24 h; how it was run: as §2
MCF7 = experiment: Cytotoxicity against human MCF7 cells after 24 hrs by MTT assay; format: functional, cell-based; settings: MCF7, 24 h; how it was run: as §1

Structure (SMILES) | IC50 (HepG2) [µM] | IC50 (HFL1) [µM] | IC50 [1] [µM] | IC50 [2] [µM] | IC50 (MCF7) [µM]
CC1(C)CC[C@]2(C(=O)O[C@@H]3O[C@H](CO[C@@H]4O[C@H](CO)[C@@H](O)[C@H](O)[C@H]4O[C@@H]4O[C@H](CO)[C@@H](O)[C@H](O)[C@H]4O)[C@@H](O)[C@H](O[C@@H]4O[C@H](CO)[C@@H](O)[C@H](O)[C@H]4O)[C@H]3O)[C@H](O)C[C@]3(C)C(=CC[C@@H]4[C@@]5(C)CC[C@H](O)[C@@](C)(C(=O)O[C@@H]6O[C@H](CO)[C@@H](O)[C@H](O)[C@H]6O)[C@@H]5CC[C@]43C)[C@@H]2C1 [DIANVERSICOSIDE E] | > 10 | 3.5 | 9.1 | 7.4 | > 10
CC1(C)CC[C@]2(C(=O)O[C@@H]3O[C@H](CO[C@@H]4O[C@H](COC(=O)C[C@@](C)(O)CC(=O)O)[C@@H](O)[C@H](O)[C@H]4O[C@@H]4O[C@H](CO)[C@@H](O)[C@H](O)[C@H]4O)[C@@H](O)[C@H](O[C@@H]4O[C@H](CO)[C@@H](O)[C@H](O)[C@H]4O)[C@H]3O)[C@H](O)C[C@]3(C)C(=CC[C@@H]4[C@@]5(C)CC[C@H](O)[C@@](C)(C(=O)O)[C@@H]5CC[C@]43C)[C@@H]2C1 [DIANVERSICOSIDE B] | > 10 | 3.1 | 7.7 | 5.7 | > 10
CC1(C)CC[C@]2(C(=O)O[C@@H]3O[C@H](CO[C@@H]4O[C@H](COC(=O)C[C@@](C)(O)CC(=O)O)[C@@H](O)[C@H](O)[C@H]4O[C@@H]4O[C@H](CO)[C@@H](O)[C@H](O)[C@H]4O)[C@@H](O)[C@H](O[C@@H]4O[C@H](CO)[C@@H](O)[C@H](O)[C@H]4O)[C@H]3O)CC[C@]3(C)C(=CC[C@@H]4[C@@]5(C)CC[C@H](O)[C@@](C)(C(=O)O)[C@@H]5CC[C@]43C)[C@@H]2C1 [DIANVERSICOSIDE D] | > 10 | 3.4 | 3.9 | 2.9 | > 10
CC1(C)CC[C@]2(C(=O)O[C@@H]3O[C@H](CO[C@@H]4O[C@H](CO)[C@@H](O)[C@H](O)[C@H]4O[C@@H]4O[C@H](CO)[C@@H](O)[C@H](O)[C@H]4O)[C@@H](O)[C@H](O[C@@H]4O[C@H](CO)[C@@H](O)[C@H](O)[C@H]4O)[C@H]3O)CC[C@]3(C)C(=CC[C@@H]4[C@@]5(C)CC[C@H](O[C@@H]6OC[C@H](O)[C@H](O)[C@H]6O)[C@@](C)(C(=O)O)[C@@H]5CC[C@]43C)[C@@H]2C1 [DIANVERSICOSIDE G] | > 10 | 3.3 | 6.2 | 6.8 | > 10
CC1(C)CC[C@]2(C(=O)O[C@@H]3O[C@H](CO[C@@H]4O[C@H](CO)[C@@H](O)[C@H](O)[C@H]4O[C@@H]4O[C@H](CO)[C@@H](O)[C@H](O)[C@H]4O)[C@@H](O)[C@H](O[C@@H]4O[C@H](CO)[C@@H](O)[C@H](O)[C@H]4O)[C@H]3O)CC[C@]3(C)C(=CC[C@@H]4[C@@]5(C)CC[C@H](O)[C@@](C)(C(=O)O)[C@@H]5CC[C@]43C)[C@@H]2C1 [VACCAROID A] | > 10 | 7.8 | 4.1 | 5.3 | > 10
CC1(C)CC[C@]2(C(=O)O[C@@H]3O[C@H](CO[C@@H]4O[C@H](COC(=O)C[C@@](C)(O)CC(=O)O)[C@@H](O)[C@H](O)[C@H]4O[C@@H]4O[C@H](CO)[C@@H](O)[C@H](O)[C@H]4O)[C@@H](O)[C@H](O)[C@H]3O)[C@H](O)C[C@]3(C)C(=CC[C@@H]4[C@@]5(C)CC[C@H](O)[C@@](C)(C(=O)O[C@@H]6O[C@H](CO)[C@@H](O)[C@H](O)[C@H]6O)[C@@H]5CC[C@]43C)[C@@H]2C1 [DIANVERSICOSIDE A] | > 10 | 2.8 | 8.4 | 6.2 | > 10
CC1(C)CC[C@]2(C(=O)O[C@@H]3O[C@H](CO[C@@H]4O[C@H](CO)[C@@H](O)[C@H](O)[C@H]4O[C@@H]4O[C@H](CO)[C@@H](O)[C@H](O)[C@H]4O)[C@@H](O)[C@H](O)[C@H]3O)[C@H](O)C[C@]3(C)C(=CC[C@@H]4[C@@]5(C)CC[C@H](O)[C@@](C)(C(=O)O[C@@H]6O[C@H](CO)[C@@H](O)[C@H](O)[C@H]6O)[C@@H]5CC[C@]43C)[C@@H]2C1 [DIANVERSICOSIDE F] | > 10 | 4.4 | 9.6 | 9.7 | > 10
CC1(C)CC[C@]2(C(=O)O)CC[C@]3(C)C(=CC[C@@H]4[C@@]5(C)CC[C@H](O)[C@@](C)(C(=O)O[C@@H]6O[C@H](CO[C@@H]7O[C@H](CO)[C@@H](O)[C@H](O)[C@H]7O[C@@H]7O[C@H](CO)[C@@H](O)[C@H](O)[C@H]7O)[C@@H](O)[C@H](O[C@@H]7O[C@H](CO)[C@@H](O)[C@H](O)[C@H]7O)[C@H]6O)[C@@H]5CC[C@]43C)[C@@H]2C1 [VACCAROID C] | > 10 | 3.8 | 8.7 | 9.4 | > 10
